# Tests used:
# [1] = tested on: Mycobacterium tuberculosis; test: Inhibition of Mycobacterium tuberculosis His6-tagged InhA expressed in Escherichia coli BL21 using 2-trans-dodecenoyl-CoA as substrate assessed as conversion of NADH to NAD+ at 50 uM relative to control
# Procedure, shortened: (§1)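 Triplicate NADH-dependent reduction of the substrate analogue 2-trans-dodecenoyl-CoA by InhA, with NADH oxidation to NAD+ followed as the fall in absorbance at 340 nm. Percent inhibition was screened at 50 µM, or at 10 µM where solubility limited. IC50 came from 4-parameter curve fits of at least six concentrations.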
# [2] = tested on: Mycobacterium tuberculosis; test: Inhibition of Mycobacterium tuberculosis His6-tagged InhA expressed in Escherichia coli BL21 using 2-trans-dodecenoyl-CoA as substrate assessed as conversion of NADH to NAD+ at 10 uM relative to control; procedure, shortened: as §1
# [3] = Inhibition of Mycobacterium tuberculosis His6-tagged InhA expressed in Escherichia coli BL21 using 2-trans-dodecenoyl-CoA as substrate assessed as conversion of NADH to NAD+; procedure, shortened: as §1
# [4] = tested on: Mycobacterium tuberculosis; test: Antimycobacterial activity against Mycobacterium tuberculosis H37Rv after 21 days by microbroth dilution method; type: functional
# [5] = tested on: Mycobacterium tuberculosis; test: Antimycobacterial activity against Mycobacterium tuberculosis H37Rv after 21 days by microbroth dilution method in presence of 3 ug/ml efflux pump inhibitor reserpine; type: functional; conditions: 504 h
# [6] = tested on: Mycobacterium tuberculosis; test: Antimycobacterial activity against Mycobacterium tuberculosis H37Rv after 21 days by microbroth dilution method in presence of 40 ug/ml efflux pump inhibitor verapamil; type: functional; conditions: 504 h
# [7] = tested on: Mycobacterium tuberculosis; test: Antimycobacterial activity against Mycobacterium tuberculosis H37Rv after 21 days by microbroth dilution method in presence of 7.5 ug/ml efflux pump inhibitor CCCP; type: functional; conditions: 504 h
# [8] = tested on: Mycobacterium tuberculosis; test: Ratio of MIC for Mycobacterium tuberculosis H37Rv in absence of verapamil to MIC for Mycobacterium tuberculosis H37Rv in presence of verapamil; type: functional
# [9] = tested on: Mycobacterium tuberculosis; test: Ratio of MIC for Mycobacterium tuberculosis H37Rv in absence of CCCP to MIC for Mycobacterium tuberculosis H37Rv in presence of CCCP; type: functional
# [10] = tested on: Mycobacterium tuberculosis; test: Antimycobacterial activity against Mycobacterium tuberculosis by CFU counting method; type: functional
# [11] = tested on: Mycobacterium tuberculosis; test: Antimycobacterial activity against Mycobacterium tuberculosis by Alamar blue assay; type: functional
# [12] = tested on: Mycobacterium tuberculosis; test: Ratio of MIC for Mycobacterium tuberculosis H37Rv in absence of reserpine to MIC for Mycobacterium tuberculosis H37Rv in presence of reserpine; type: functional
# [13] = tested on: Mycobacterium tuberculosis; test: Inhibition of Mycobacterium tuberculosis His6-tagged InhA expressed in Escherichia coli BL21 using 2-trans-dodecenoyl-CoA as substrate assessed as conversion of NADH to NAD+ at 250 nM relative to control
# Procedure, shortened: (§2)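 Chirally separated enantiomers were tested for InhA inhibition at 5 µM or 250 nM, run in triplicate. The assay used 2-trans-dodecenoyl-CoA substrate and NADH, read as the decrease in absorbance at 340 nm from NADH oxidation to NAD+. IC50 came from 4-parameter fits of at least six points.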
# [14] = tested on: Mycobacterium tuberculosis; test: Inhibition of Mycobacterium tuberculosis His6-tagged InhA expressed in Escherichia coli BL21 using 2-trans-dodecenoyl-CoA as substrate assessed as conversion of NADH to NAD+ at 5 uM relative to control; procedure, shortened: as §2
# [15] = Mycobacterium tuberculosis, H37Rv, 504 h, read-out: MIC
Structure (SMILES),inhibition [1],inhibition [2],IC50 [3],"MIC [4, 15]",further results
O=C(Nc1ccccc1)N1CCN(C2c3ccccc3-c3ccccc32)CC1,84%,79%,1180 nM,> 27.1 µM,
O=C(c1ccc2[nH]ccc2c1)N1CCN(C2c3ccccc3-c3ccccc32)CC1,87%,81%,860 nM,50.1 µM,MIC [5]: 25.4 µM; MIC [6]: < 12.7 µM; MIC [7]: < 12.7 µM; Ratio [8]: >4; Ratio [9]: >4; MIC [10]: > 125 µM; MIC [11]: > 125 µM
O=C(c1ccccc1)N1CCN(C2c3ccccc3-c3ccccc32)CC1,94%,94%,490 nM,14.1 µM,MIC [5]: 56.5 µM; MIC [6]: 56.5 µM; MIC [7]: < 3.5 µM; Ratio [9]: >5
O=S(=O)(c1ccccc1)N1CCN(C2c3ccccc3-c3ccccc32)CC1,12%,,,> 25.6 µM,
c1ccc2c(c1)-c1ccccc1C2N1CCNCC1,7%,,,> 39.9 µM,
CCCCC(=O)N1CCN(C2c3ccccc3-c3ccccc32)CC1,75%,45%,,29.9 µM,
CCCCCCCCC(=O)N1CCN(C2c3ccccc3-c3ccccc32)CC1,47%,22%,,12.8 µM,
S=C(c1ccccc1)N1CCN(C2c3ccccc3-c3ccccc32)CC1,31%,,,13.5 µM,
S=C(Nc1ccccc1)N1CCN(C2c3ccccc3-c3ccccc32)CC1,57%,32%,,> 25.9 µM,
CCCCNC(=O)N1CCN(C2c3ccccc3-c3ccccc32)CC1,68%,42%,,14.3 µM,
CCCCCCCCNC(=O)N1CCN(C2c3ccccc3-c3ccccc32)CC1,34%,,,> 24.7 µM,
O=C(Nc1ccc([N+](=O)[O-])cc1)N1CCN(C2c3ccccc3-c3ccccc32)CC1,33%,,,12.1 µM,
O=C(c1ccccc1)N1CCC(C2c3ccccc3-c3ccccc32)CC1,93%,88%,940 nM,28.3 µM,
O=C1CN(C2c3ccccc3-c3ccccc32)CCN1C(=O)c1ccccc1,26%,,,> 27.1 µM,
[O-][S+](c1ccccc1)N1CCN(C2c3ccccc3-c3ccccc32)CC1 (racemic),14%,,,> 26.7 µM,
CP(=O)(c1ccccc1)N1CCN(C2c3ccccc3-c3ccccc32)CC1 (racemic),17%,,,> 24.7 µM,
COP(=O)(c1ccccc1)N1CCN(C2c3ccccc3-c3ccccc32)CC1 (racemic),17%,,,> 25.7 µM,
CCCCCCc1ccc2c(c1)C(N1CCN(C(=O)c3ccccc3)CC1)c1ccccc1-2 (racemic),48%,45%,,22.8 µM,
CCCCCCCCc1ccc2c(c1)C(N1CCN(C(=O)c3ccccc3)CC1)c1ccccc1-2 (racemic),54%,27%,,> 21.4 µM,

Structure (SMILES),inhibition [1],inhibition [2],IC50 [3],"MIC [4, 15]",further results
CCCCCCc1ccc2c(c1)-c1ccccc1C2N1CCN(C(=O)c2ccccc2)CC1 (racemic),60%,52%,1000 nM,22.8 µM,
COc1ccc2c(c1)-c1ccccc1C2N1CCN(C(=O)c2ccccc2)CC1 (racemic) [listing 1 of 2 here],,,2690 nM,26 µM,
CCCOc1ccc2c(c1)-c1ccccc1C2N1CCN(C(=O)c2ccccc2)CC1 (racemic),91%,84%,1010 nM,24.2 µM,
CCCCCCOc1ccc2c(c1)-c1ccccc1C2N1CCN(C(=O)c2ccccc2)CC1 (racemic) [listing 1 of 2 here],,,200 nM,22 µM,
CCCOc1ccc2c(c1)C(N1CCN(C(=O)c3ccccc3)CC1)c1ccccc1-2 (racemic),88%,83%,1300 nM,> 24.2 µM,
O=C(c1ccccc1)N1CCN(C2c3ccccc3-c3cc(OCc4ccccc4)ccc32)CC1 (racemic),63%,57%,1000 nM,> 21.7 µM,
CCCCCCOc1ccc2c(c1)-c1ccccc1C2C1CCN(C(=O)c2ccccc2)CC1 (racemic),64%,71%,1050 nM,88.2 µM,MIC [5]: 22.1 µM; MIC [6]: 44.1 µM; Ratio [8]: 2; Ratio [12]: 4
CCCCCCOc1ccc2c(c1)-c1ccccc1C2N1CCN(C(=O)c2ccccc2)CC1 (racemic) [listing 2 of 2 here],79%,70%,,,inhibition [13]: 53%
COc1ccc2c(c1)-c1ccccc1C2N1CCN(C(=O)c2ccccc2)CC1 (racemic) [listing 2 of 2 here],92%,74%,,,inhibition [14]: 60%
"CCCCCCOc1ccc2c(c1)-c1ccccc1C2N1CCN(C(=O)c2ccccc2)CC1 (single isomer, unassigned) [listing 1 of 2 here]",,,,,MIC [4]: >22 µM
"CCCCCCOc1ccc2c(c1)-c1ccccc1C2N1CCN(C(=O)c2ccccc2)CC1 (single isomer, unassigned) [listing 2 of 2 here]",,,,,inhibition [13]: 0%
"COc1ccc2c(c1)-c1ccccc1C2N1CCN(C(=O)c2ccccc2)CC1 (single isomer, unassigned; enantiomer 1) [listing 1 of 2 here]",,,,,MIC [4]: >26 µM
"COc1ccc2c(c1)-c1ccccc1C2N1CCN(C(=O)c2ccccc2)CC1 (single isomer, unassigned; enantiomer 1) [listing 2 of 2 here]",,,,,inhibition [14]: 11%
"CCCCCCOc1ccc2c(c1)-c1ccccc1C2N1CCN(C(=O)c2ccccc2)CC1 (single isomer, unassigned; enantiomer 2) [listing 1 of 2 here]",,,102 nM,,MIC [4]: 11 µM; MIC [5]: < 2.7 µM; MIC [6]: 11 µM; MIC [7]: < 2.7 µM; Ratio [9]: >4; Ratio [12]: >4
"CCCCCCOc1ccc2c(c1)-c1ccccc1C2N1CCN(C(=O)c2ccccc2)CC1 (single isomer, unassigned; enantiomer 2) [listing 2 of 2 here]",,,,,inhibition [13]: 71%
COc1ccc2c(c1)-c1ccccc1C2N1CCN(C(=O)c2ccccc2)CC1 (stereo in doubt; 31b) [listing 1 of 2 here],,,2070 nM,,
COc1ccc2c(c1)-c1ccccc1C2N1CCN(C(=O)c2ccccc2)CC1 (stereo in doubt; 31b) [listing 2 of 2 here],,,,,inhibition [14]: 68%
NNC(=O)c1ccncc1 [ISONIAZID],,,,0.4 µM,

# Source: ChEMBL document CHEMBL3608306, “Design, synthesis and evaluation of new GEQ derivatives as inhibitors of InhA enzyme and Mycobacterium tuberculosis growth” (Eur J Med Chem, 2015)
